Measurements: ChEMBL document CHEMBL4138085, “Design, synthesis and antimicrobial evaluation of novel benzimidazole-incorporated sulfonamide analogues” (Eur J Med Chem, 2017)
In brackets after ≈: the same amount, converted by molar mass.

How the values were obtained:
Staphylococcus aureus [1] = test: Antibacterial activity against Staphylococcus aureus ATCC 25923 after 24 hrs by NCCLS two fold broth microdilution method; format: functional; conditions: ATCC 25923, 24 h
How it was run: (§1)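 Two-fold serial broth microdilution in 96-well plates following NCCLS. Compounds were dissolved in DMSO as stocks, then diluted in Mueller–Hinton broth to final concentrations of 0.5–512 µg/mL. Plates were inoculated and incubated at 37 °C for 24 h, with growth read visually and spectrophotometrically. MIC was taken as the lowest concentration giving complete growth inhibition. Run in triplicate, with a DMSO-plus-inoculum solvent control.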

Staphylococcus aureus [2] = test: Antibacterial activity against methicillin-resistant Staphylococcus aureus N315 after 24 hrs by NCCLS two fold broth microdilution method; format: functional; conditions: N315, 24 h
How it was run: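 Two-fold serial broth microdilution per NCCLS. Chloromycin and norfloxacin as reference drugs; DMSO with inoculum, no drug, as solvent control. Incubation 37 °C for 24 h. Growth read visually and spectrophotometrically. MIC is the lowest concentration completely inhibiting growth; triplicate.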

Bacillus subtilis = test: Antibacterial activity against Bacillus subtilis ATCC 21216 after 24 hrs by NCCLS two fold broth microdilution method; format: functional; conditions: ATCC 21216, 24 h; how it was run: as §1
Micrococcus luteus = test: Antibacterial activity against Micrococcus luteus ATCC 4698 after 24 hrs by NCCLS two fold broth microdilution method; format: functional; conditions: NCTC 2665, 24 h; how it was run: as §1
Bacillus = test: Antibacterial activity against Bacillus proteus ATCC 13315 after 24 hrs by NCCLS two fold broth microdilution method; format: functional; conditions: ATCC 13315, 24 h; how it was run: as §1
Escherichia coli = test: Antibacterial activity against Escherichia coli ATCC 8099 after 24 hrs by NCCLS two fold broth microdilution method; format: functional; conditions: ATCC 8099, 24 h
How it was run: (§2)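 Two-fold serial broth microdilution in 96-well plates following NCCLS. Plates were inoculated and incubated at 37 °C for 24 h, with growth read visually and spectrophotometrically. MIC was taken as the lowest concentration giving complete growth inhibition. Run in triplicate, with a DMSO-plus-inoculum solvent control.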

Pseudomonas aeruginosa = test: Antibacterial activity against Pseudomonas aeruginosa ATCC 27853 after 24 hrs by NCCLS two fold broth microdilution method; format: functional; conditions: ATCC 27853, 24 h; how it was run: as §2
Salmonella typhi = test: Antibacterial activity against Bacillus typhi after 24 hrs by NCCLS two fold broth microdilution method; format: functional, Salmonella enterica subsp. enterica serovar Typhi; conditions: Salmonella enterica
How it was run: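 Two-fold serial broth microdilution per NCCLS. DMSO stocks diluted in Mueller–Hinton broth to 512, 256, 128, 64, 32, 16, 8, 4, 2, 1, 0.5 µg/mL. Chloromycin and norfloxacin as reference drugs; DMSO with inoculum, no drug, as solvent control. Incubation 37 °C for 24 h. Growth read visually and spectrophotometrically. MIC is the lowest concentration completely inhibiting growth; triplicate.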

Candida albicans = test: Antifungal activity against Candida albicans ATCC 76615 after 24 hrs by NCCLS two fold broth microdilution method; format: functional; conditions: ATCC 76615, 24 h
How it was run: (§3)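 Two-fold serial microdilution following NCCLS. A spore suspension in sterile distilled water was prepared from one-day-old cultures grown on Sabouraud agar and adjusted to a final 1–5 × 10^3 spores/mL. DMSO stocks were diluted in RPMI 1640 to eleven concentrations (0.5–512 µg/mL), inoculated and held at 35 °C for 24 h. Growth was read visually and spectrophotometrically, MIC was the lowest concentration with complete inhibition, and runs were in triplicate.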

Pichia norvegensis = test: Antifungal activity against Candida mycoderma after 24 hrs by NCCLS two fold broth microdilution method; format: functional
Cyberlindnera jadinii = test: Antifungal activity against Candida utilis after 24 hrs by NCCLS two fold broth microdilution method; format: functional; conditions: Williopsis jadinii; how it was run: as §3
Saccharomyces cerevisiae = test: Antifungal activity against Saccharomyces cerevisiae after 24 hrs by NCCLS two fold broth microdilution method; format: functional; how it was run: as §3
Aspergillus flavus [3] = test: Antifungal activity against Aspergillus flavus after 24 hrs by NCCLS two fold broth microdilution method; format: functional; how it was run: as §3
Aspergillus flavus [4] = test: Potency index, ratio of Fluconazole MIC to compound MIC for Aspergillus flavus; format: functional

Row | SMILES | MIC (Staphylococcus aureus [1]) [µg/mL] | MIC (Staphylococcus aureus [2]) [µg/mL] | MIC (Bacillus subtilis) [µg/mL] | MIC (Micrococcus luteus) [µg/mL] | MIC (Bacillus) [µg/mL] | MIC (Escherichia coli) [µg/mL] | MIC (Pseudomonas aeruginosa) [µg/mL] | MIC (Salmonella typhi) [µg/mL] | MIC (Candida albicans) [µg/mL] | MIC (Pichia norvegensis) [µg/mL] | MIC (Cyberlindnera jadinii) [µg/mL] | MIC (Saccharomyces cerevisiae) [µg/mL] | MIC (Aspergillus flavus [3]) [µg/mL] | Ratio (Aspergillus flavus [4])
1 | Nc1ccc(S(=O)(=O)Cc2nc3ccccc3n2Cc2ccccc2F)cc1 | 64 (≈ 162 µM) | 64 (≈ 162 µM) | 16 (≈ 40.5 µM) | 32 (≈ 80.9 µM) | 256 (≈ 647 µM) | 4 (≈ 10.1 µM) | 512 (≈ 1290 µM) | 16 (≈ 40.5 µM) | 128 (≈ 324 µM) | 8 (≈ 20.2 µM) | 4 (≈ 10.1 µM) | 8 (≈ 20.2 µM) | 32 (≈ 80.9 µM) | 8
2 | CC(=O)Nc1ccc(S(=O)(=O)Cc2nc3ccccc3n2Cc2cccc(F)c2)cc1 | 512 (≈ 1170 µM) | 256 (≈ 585 µM) | 512 (≈ 1170 µM) | 512 (≈ 1170 µM) | 256 (≈ 585 µM) | 128 (≈ 293 µM) | 256 (≈ 585 µM) | 128 (≈ 293 µM) | 256 (≈ 585 µM) | 512 (≈ 1170 µM) | 512 (≈ 1170 µM) | 32 (≈ 73.1 µM) | 256 (≈ 585 µM) | 
3 | CCCCCCCCCCCCn1c(CS(=O)(=O)c2ccc(N)cc2)nc2ccccc21 | 512 (≈ 1120 µM) | 512 (≈ 1120 µM) | 512 (≈ 1120 µM) | 256 (≈ 562 µM) | 512 (≈ 1120 µM) | 512 (≈ 1120 µM) | 512 (≈ 1120 µM) | 512 (≈ 1120 µM) | 512 (≈ 1120 µM) | 512 (≈ 1120 µM) | 512 (≈ 1120 µM) | 256 (≈ 562 µM) | 512 (≈ 1120 µM) | 
4 | Nc1ccc(S(=O)(=O)Cc2nc3ccccc3n2Cc2ccc(F)cc2)cc1 | 16 (≈ 40.5 µM) | 512 (≈ 1290 µM) | 512 (≈ 1290 µM) | 512 (≈ 1290 µM) | 128 (≈ 324 µM) | 256 (≈ 647 µM) | 16 (≈ 40.5 µM) | 16 (≈ 40.5 µM) | 32 (≈ 80.9 µM) | 512 (≈ 1290 µM) | 128 (≈ 324 µM) | 32 (≈ 80.9 µM) | 256 (≈ 647 µM) | 
5 | CCCCCn1c(CS(=O)(=O)c2ccc(N)cc2)nc2ccccc21 | 512 (≈ 1430 µM) | 512 (≈ 1430 µM) | 512 (≈ 1430 µM) | 256 (≈ 716 µM) | 512 (≈ 1430 µM) | 512 (≈ 1430 µM) | 512 (≈ 1430 µM) | 512 (≈ 1430 µM) | 512 (≈ 1430 µM) | 512 (≈ 1430 µM) | 512 (≈ 1430 µM) | 128 (≈ 358 µM) | 256 (≈ 716 µM) | 
6 | Nc1ccc(S(=O)(=O)Cc2nc3ccccc3n2Cc2cccc(F)c2)cc1 | 512 (≈ 1290 µM) | 128 (≈ 324 µM) | 512 (≈ 1290 µM) | 512 (≈ 1290 µM) | 256 (≈ 647 µM) | 128 (≈ 324 µM) | 512 (≈ 1290 µM) | 512 (≈ 1290 µM) | 128 (≈ 324 µM) | 512 (≈ 1290 µM) | 512 (≈ 1290 µM) | 8 (≈ 20.2 µM) | 256 (≈ 647 µM) | 
7 | CC(=O)Nc1ccc(S(=O)(=O)Cc2nc3ccccc3[nH]2)cc1 | 32 (≈ 97.2 µM) | 128 (≈ 389 µM) | 32 (≈ 97.2 µM) | 128 (≈ 389 µM) | 64 (≈ 194 µM) | 64 (≈ 194 µM) | 32 (≈ 97.2 µM) | 128 (≈ 389 µM) | 32 (≈ 97.2 µM) | 64 (≈ 194 µM) | 16 (≈ 48.6 µM) | 32 (≈ 97.2 µM) | 128 (≈ 389 µM) | 
8 | CC(=O)Nc1ccc(S(=O)(=O)Cc2nc3ccccc3n2Cc2cccc(Cl)c2)cc1 | 32 (≈ 70.5 µM) | 128 (≈ 282 µM) | 128 (≈ 282 µM) | 64 (≈ 141 µM) | 128 (≈ 282 µM) | 64 (≈ 141 µM) | 256 (≈ 564 µM) | 128 (≈ 282 µM) | 512 (≈ 1130 µM) | 256 (≈ 564 µM) | 512 (≈ 1130 µM) | 128 (≈ 282 µM) | 256 (≈ 564 µM) | 
9 | CCCCCCCCn1c(CS(=O)(=O)c2ccc(NC(C)=O)cc2)nc2ccccc21 | 64 (≈ 145 µM) | 512 (≈ 1160 µM) | 128 (≈ 290 µM) | 256 (≈ 580 µM) | 256 (≈ 580 µM) | 512 (≈ 1160 µM) | 256 (≈ 580 µM) | 512 (≈ 1160 µM) | 512 (≈ 1160 µM) | 512 (≈ 1160 µM) | 512 (≈ 1160 µM) | 8 (≈ 18.1 µM) | 512 (≈ 1160 µM) | 
